Reference: the EternaBench riboswitch data

Tested on: MS2 coat protein
Assay: apparent Kd, MS2 coat protein; higher = weaker binding; RNA-MaP array
Outline: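 Fluorescently labeled MS2 coat protein, from 1.5 nM to 3 μM, was incubated at room temperature with designed RNAs transcribed on an Illumina sequencing chip from sequenced DNA templates. Times ran from 0.8–1.5 h at the lowest concentrations to 10–20 min at the highest, in Tris-HCl pH 7.5 buffer with KCl, MgCl2, BSA, DTT, tRNA and Tween20, with or without input ligand. Each apparent Kd is the median of per-cluster binding-curve fits, and designs with fewer than 10 measured clusters were excluded.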

[1] = designed as: ON switch for flavin mononucleotide, no ligand
[2] = ligand present: flavin mononucleotide, designed as: ON switch for flavin mononucleotide
[3] = designed as: OFF switch for flavin mononucleotide, no ligand
[4] = ligand present: flavin mononucleotide, designed as: OFF switch for flavin mononucleotide
[5] = designed as: ON switch for theophylline, no ligand
[6] = ligand present: theophylline, designed as: ON switch for theophylline
[7] = designed as: ON switch for tryptophan, no ligand
[8] = ligand present: tryptophan, designed as: ON switch for tryptophan
[9] = designed as: OFF switch for theophylline, no ligand
[10] = ligand present: theophylline, designed as: OFF switch for theophylline

Sequence | apparent Kd [3] | apparent Kd [4] | other results
AAAGAUAACAAAGGAUAUGGAAGAAAUUAUAGGCCAGAAGGAUGGAAAUUGACAAUCGUGACAUGAGGAUCACCCAUGUAAGAA | – | – | apparent Kd [1]: 15.9 nM; apparent Kd [2]: 13.2 nM
AUACGUGCAGGAUAUUAUUCGAGCCACAUGAGGAUCACCCAUGUUAAUUCUUCAUGUAUCUAAGAAGGGCAGUGAA | 9.07 nM | 9.67 nM | –
CCUGAGGUUAUAGGAUAUAGGCUAGAGAGGUACGAUUCUUUAUGAACAUGAGGAUCACCCAUGUCCUAGAAGGAUACUUAGUAG | – | – | apparent Kd [1]: 58.1 nM; apparent Kd [2]: 112 nM
GGACAUGAGGAUCACCCAUGUAGUGGAGGGCUCAGGCUCGCAAGAAGGUUAAGAAUAUAGUCAAUAAAGGAUAUUGAGGGCCGA | 21.7 nM | 19.2 nM | –
UGAUUGAGCGGAGGAUAUCUUAAUGAGCACGUAAGAGAAGGCCGGUGGCUCCUAUAUGCAGCGCACAUGAGGAUCACCCAUGUC | 170 nM | 91.6 nM | –
GGCAAGUGAUAGAAGGGAUACAUGAGGAUCACCCAUGUAAGGGCGAAGCCUACCCUCCUUAAAGAUCAGGAUAUAUUGCAGACG | 20.3 nM | 19.6 nM | –
CAGUGAGCCAAGAAGGUUGCUGACGAUAGUGGCAAAGGAUAUUGAGGGCGCAAUCAUUUACAUGAGGAUCACCCAUGUUCUUAC | – | – | apparent Kd [1]: 35.4 nM; apparent Kd [2]: 17.5 nM
UCUCUCGAUGUGCAUUGACAUGAGGAUCACCCAUGUACUGCCUAGGAUAUAACUGGCCCGAUCAGUUAGAAGGAGGGAGAAUAG | 6.67 nM | 6.51 nM | –
UACAAACCGUUAGAUGGGACAUGAGGAUCACCCAUGUAUAACAGAAGGUCAAAUUGAAACAUUCAGAAGGAUAUGUCAUACAAA | 85.3 nM | 59.5 nM | –
CCUUCGUCGAAUGUGUAACAUGAGGAUCACCCAUGUAGUCUGGAGGAUAUCUAACACAGCUGAAAAGAGAAGGCCAGGUCUGCA | 26 nM | 48.6 nM | –
GCACUAGAGCAAGGAUAUAUAUCGGAAUCUACAUGAGGAUCACCCAUGUGUGUGACUUCUCGCAGAUAGAAGGUGCUCGCUGAC | 433 nM | 206 nM | –
ACCAGGUCAGGAUAUAGUUGGCAUUUGGCUGUGCCUCACUACUAGAAGGGACAUGAGGAUCACCCAUGUUGGGC | 28.6 nM | 50.5 nM | –
UAUACACAUCCACAUGAGGAUCACCCAUGUGUGCCUCGUUCCGAGGAUAUGGGCCACGAUGUUUCCCAGAAGGCGGUCGCUAUA | 15 nM | 12.7 nM | –
CAAGGGAAAGUCAGGAUAUGCACAACCGACCGUUUGCAGAAGGGACAUGAGGAUCACCCAUGUGUGGAACUGUU | 9.02 nM | 21.4 nM | –
CCCGUGCUGCGAGGAUAUGUGUAGGAUGUUUCCACAGAAGGCGCUGGAGACAUGAGGAUCACCCAUGUGAACCCACGUACGACA | – | – | apparent Kd [1]: 24.9 nM; apparent Kd [2]: 19.9 nM
GGGAAACAUGAGGAUCACCCAUGUAAGGAUAUAGAAGAUUCAACAUUCAAGAAUGAGACUAGAAGGUACAGAUC | 20.2 nM | 17.9 nM | –
UUACAAAACCAGAAGGUCUAAAAGAUUAAAUGAGAAGGAUAUGGCUAAACAUGAGGAUCACCCAUGUAGAAAACGAUACGUGAU | – | – | apparent Kd [1]: 37.8 nM; apparent Kd [2]: 29.9 nM
GUUUUUUAAGGAUAUUCUAUUUCUAACAUGAGGAUCACCCAUGUACCCUCGUGCUAGCGAGAAGAAGGUAACAAAC | 546 nM | 427 nM | –
UUCACGUUAGGAUAUCGCGUCAGCACAGCCUGUAUGGCAAGCGAGAAGGAACAUGAGGAUCACCCAUGUCGGAC | 11.4 nM | 28.7 nM | –
GGGAUUCGUGUUAGGAUAUUGAGGUGUAUUCCCGACAAGAAGGAACAUGAGGAUCACCCAUGUUGGGAACUGUG | 33.9 nM | 62.6 nM | –
CGAUGGGUAACAGGAUAUGAAUGGAAACCUCCAGUGUUGAGCACUUACAUGAGGAUCACCCAUGUUCAGAAGGGUUUGUGAUUG | – | – | apparent Kd [1]: 38.9 nM; apparent Kd [2]: 59.9 nM
GUGCACCGUGAGAAGGCAUAGCACGUGUCGCUGACAUGAGGAUCACCCAUGUGUUGUAAAGUGCAUGAGGAUAUCAGCCAUAGG | – | – | apparent Kd [1]: 42.3 nM; apparent Kd [2]: 10.4 nM
UGUACAACAUGAGGAUCACCCAUGUGGCACCUCUGUCGAUUCGAGGAUAUCAGGUAAAGUGGCUGUGAGAAGGCGAAAGUUCCG | 65 nM | 50.3 nM | –
AGUCCCAGGGAGAAGGACAUGAUCACAUGAGGAUCACCCAUGUGAGCCAUUUUAUGUAGGGACGUGUAGGAUAUCCGGACAUGG | 6.27 nM | 6.11 nM | –
AGAGUGAGAGGAUAUUUUGGCGUAGACAUGAGGAUCACCCAUGUGUCGUGGGCACUGCUGAAAGAAGGCUCAGCUC | 29.3 nM | 25.3 nM | –
GAUCUGGCGGUGAGGAUAUAUAUCAAAUGCAAGGCAUAGAAGGCACAUGAGGAUCACCCAUGUCUGCACCAGGG | 14 nM | 15.6 nM | –
AUUAGCAAGUCAUAGGAUAUGAAGCCACUUACAUGAGGAUCACCCAUGUAAUUCCGGGUCCCGCCUCAGAAGGAUGACGUAAUAGG | – | – | apparent Kd [1]: 17.1 nM; apparent Kd [2]: 7.12 nM

Sequence | apparent Kd [3] | apparent Kd [4] | other results
AAGAGACAUGAGGAUCACCCAUGUGUUGAUACCAGAAACACAAAGUUCCCUUGGCAGCAAAUCUGAGCGAAACGAUCUAGAGCGC | – | – | apparent Kd [5]: 48.4 nM; apparent Kd [6]: 74.5 nM
UGUAUGUUAGGAUAUAGUGUGACACUGUAAUUGCUCGGCACCUAGAAGGAACAUGAGGAUCACCCAUGUGGUGG | 337 nM | 244 nM | –
CGAAGUAGUAGAGGAUAUGCUAGAGAUGGUUCUGCAGAAGGCUACCCUCUUGAUUAUAUUACAUGAGGAUCACCCAUGUUGGUU | 10.7 nM | 10.2 nM | –
GCAUUAGAGGACACAUGAGGAUCACCCAUGUGCAUCAUCAGAUAGGAUAUCUUAACAGAAAUUUGAGAGAAGGAUCGUGUUCGG | 7.84 nM | 7.53 nM | –
CCUCACGGACUCUCCACAUGAGGAUCACCCAUGUAAGCCGCGAAGGAUAUGAACGUCUCUCCGGGUCAGAAGGUCGCCGGUCCU | 8.78 nM | 9.71 nM | –
UAAACAUGAGGAUCACCCAUGUAUUGGAGUAACCGCAAGAGGAGAAGGACCGGAGUGAGAUUAUGGUAGGAUAUCCCAACUACA | – | – | apparent Kd [1]: 17.6 nM; apparent Kd [2]: 12.1 nM
GUGCGAAUGCAAGGAUAUGUCACAUAAACUGGAACAGAAGGUGCUGCUGAACAUGAGGAUCACCCAUGUACUUGACCGGCAACU | – | – | apparent Kd [1]: 7.6 nM; apparent Kd [2]: 6.81 nM
GGCCUUGUUGUUAUAGGACAUGAGGAUCACCCAUGUAUAUGUAAGGAUAUGAAUCGUAAGACGCAUCAGAAGGUACAGUACUGG | 122 nM | 55.8 nM | –
UCCAAAUUCCAGAAGGCGUUUAAGCGAGGGUAGGGCGUGCAACAUGAGGAUCACCCAUGUAAUCACGAGGAUAUGGGAGGCACC | 7.65 nM | 8.34 nM | –
GACUAAUAGGAGAAGGGACAAUCUACAAUCGCGUCAGGAUAUCCGACAUGAGGAUCACCCAUGUAGAGAAGGGCGCAGCCCGGC | – | – | apparent Kd [1]: 24.3 nM; apparent Kd [2]: 18.3 nM
CCUCACAUGAGGAUCACCCAUGUCUUUACACGAGGACCGGUACGGCCGCCACUCGUUCACAAAACAACCAGAAGUGAUGCCUACA | – | – | apparent Kd [7]: 140 nM; apparent Kd [8]: 169 nM
UGGACUUCAGGAUAUACAUGAGGAUCACCCAUGUAUACGUGUAUGAUCCCAGAAACAAGUAGAAGGGAAAGCCG | 5.71 nM | 5.65 nM | –
UCGGUUCGUGUAGGAUAUACUCGCAAACAGGCAAAAUGCCUACAUGAGGAUCACCCAUGUUAGUGGUAGAAGGACACCUCAACA | – | – | apparent Kd [1]: 479 nM; apparent Kd [2]: 115 nM
AGUUGUGGAAAGAAGGCGUGACGAGGUAAAUAUCCAACAUGAGGAUCACCCAUGUUUCUUGCCUACGAGGAUAUUUGUGCUAUC | – | – | apparent Kd [1]: 14 nM; apparent Kd [2]: 12.2 nM
AGCUCGGCAGGAUAUACAUGAGGAUCACCCAUGUUUGCAGGCGCGCCGGUAGACUUUUGUAGAAGGGCCGUAUA | 44.8 nM | 113 nM | –
GGCGGGAAAUGAGGAUAUGGUAGUUGAGAAACGCCAGAAGGCAUUGGCAAGGCUAGAGACAUGAGGAUCACCCAUGUAAUCAUA | – | – | apparent Kd [1]: 8.35 nM; apparent Kd [2]: 7 nM
AGGAAGACGAUGGAUACCAGACAACCAGGGAACAUGAGGAUCACCCAUGUGAUUGAAAGGGUCCCUUGGCAGCCAGAAGCCGUUG | – | – | apparent Kd [5]: 88.3 nM; apparent Kd [6]: 119 nM
AGAAAACAUGAGGAUCACCCAUGUAAGGAUAUACAAACUCCAGAAAUAAAAGGAUUAAGAAGAAGGUACAUAAA | 10.9 nM | 9.2 nM | –
CGCCACACAUGAUAAUCAUAACAUGAGGAUCACCCAUGUCAUAGAAGGUGCAUAUUUUAGAAUCGCAAGGAUAUAUGGACAAUU | 16.2 nM | 18.7 nM | –
GUAUGGGCGUAACAUGAGGAUCACCCAUGUCCGAAUGCGAUGAGAAGGCCACAUAGUUGGCUGAUGGAGGAUAUCAAAGUAUAU | 97.9 nM | 70.8 nM | –
CAAAUAGACCACGAUACCAGAACACAAGGAGUAAUAUCAAACAUGAGGAUCACCCAUGUCUUCCCUUGGCAGCGUAGCACGGAGU | – | – | apparent Kd [9]: 11.7 nM; apparent Kd [10]: 13.3 nM
AUUAACAUGAGGAUCACCCAUGUGGCCCACCGAGGACCGGUACGGCCGCCACUCGUCGGAAAGGCUAAAUUUAUGAAGUCCAAAA | – | – | apparent Kd [7]: 18.7 nM; apparent Kd [8]: 16.1 nM
CCUCGAUUUUGAUACCGAUAUGUCUUUGAUACCAGCGCCAUAGUACGCCCUUGGCAGCAAGAAACAUGAGGAUCACCCAUGUUAA | – | – | apparent Kd [9]: 16.7 nM; apparent Kd [10]: 49.8 nM
UCACCAUGUCGAAACAUGAGGAUCACCCAUGUGAAUCAUGACAGAAGGUCUAUAGAAUGACGGAAGAAGGAUAUGUCAAUGCGC | 17.8 nM | 17.4 nM | –
CACGAACAUGAGGAUCACCCAUGUCAGGAUAUCGUGCUAAUCCCAUAAUCGGCGCGCACGAGAAGGGACCAGGG | 12.7 nM | 19.6 nM | –
CUGAGCCUGUGUGUACAUGAGGAUCACCCAUGUUCGAUAGGGUAGGAUAUCGCAGUUUCUUGAGCCGAGAAGGACCCUAAUGGA | 16.5 nM | 30.1 nM | –
AAGGGCGCAGUAGGAUAUCAAUGUUUGACGGCGUGAGAAGGACUGCCCUAUUUUCAGACAUGAGGAUCACCCAUGUGCGUAAGA | – | – | apparent Kd [1]: 9.4 nM; apparent Kd [2]: 6.41 nM
